Screens as filed in PubChem.
FLuc inh counter: Photinus pyralis luciferase inhibition counter-screen; P08659; ATPLite firefly luciferase biochemical luminescence, 10 min; inhibition, % at 10 µM; 1.5% of 200,000 active;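 active means inhibition above about 50% when tested at 10 µM, limit read from the data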
Target sequence (P08659 whole entry, looked up): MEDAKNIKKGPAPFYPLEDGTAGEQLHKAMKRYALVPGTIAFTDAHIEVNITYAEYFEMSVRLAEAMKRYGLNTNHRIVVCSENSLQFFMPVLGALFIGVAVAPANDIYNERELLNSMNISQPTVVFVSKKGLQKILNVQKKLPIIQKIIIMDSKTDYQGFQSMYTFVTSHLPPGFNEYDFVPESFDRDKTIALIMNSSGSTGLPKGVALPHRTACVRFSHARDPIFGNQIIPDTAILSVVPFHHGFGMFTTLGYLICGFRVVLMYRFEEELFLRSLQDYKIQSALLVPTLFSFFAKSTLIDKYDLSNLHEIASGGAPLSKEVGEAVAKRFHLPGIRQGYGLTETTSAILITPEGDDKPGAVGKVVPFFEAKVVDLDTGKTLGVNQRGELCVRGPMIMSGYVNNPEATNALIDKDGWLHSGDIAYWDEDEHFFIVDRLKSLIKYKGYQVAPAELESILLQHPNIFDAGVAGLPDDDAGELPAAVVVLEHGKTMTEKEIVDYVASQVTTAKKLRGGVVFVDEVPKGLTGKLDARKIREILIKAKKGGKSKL
FLuc stim CS: affects firefly luciferase, flagging false hits in luciferase stimulation screens; P08659; AID 1027; activation factor at 10 µM; ATPlite luciferase biochemical, luminescence, 10 min; 0 = ATP-free wells, 1 = DMSO control; 200,000 tested, under 10 active;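 active means luciferase activation factor, scaled between plate controls, of at least 2 with compound at 10 µM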
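Material: luciferase plus luciferin reagent, cell-free. Medium: PBS buffer for ATP. Also added: ATP substrate, dispensed from a 10.24 µM working solution in PBS. Doses: test compounds dosed from 2 mM stocks in 100% DMSO. Incubation: 10 min post-reagent at room temperature. Technique: light output (luminescence). Read-out basis: luminescence gain marking luciferase activators.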
APP 5UTR inh: APP translation inhibition; SH-SY5Y APP 5'UTR-luciferase reporter, luminescence; 0.82% of 190,000 active; inhibition, % at 2 µM;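 active means inhibition above a set limit, derived from the sample mean plus 3 SD, cut at about 45% in these data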
NF-kB expr up: NF-kB expression increase, human neuronal cells; NF-kB reporter expression; stronger effect = higher value; fold change at 12.5 µM; 1.6% of 190,000 active; AID 1239; in the data active means fold change above about 3.3
STAT1 activator: STAT1 signaling activation; 2.6% of 200,000 active; AID 932; activation (% of control), % at 5.5 µM; NIH 3T3 STAT1-luciferase reporter, IFN-gamma, luminescence; 100% = IFN-gamma alone, no compound;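 active means activation above the screen-wide mean activation plus 3 SD, cut at about 130% in these data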
APP 5'UTR act: APP 5'UTR luciferase reporter activation; SH-SY5Y APP 5'UTR luciferase reporter, luminescence; zero percent = DMSO vehicle wells; AID 1276; activation, % at 2 µM; 1% of 190,000 active;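 active means activation above a set limit, based on mean plus 3 SD of controls, cut at about 140% in these data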
Each line names hits and unclear results; the compound was inactive in the other large screens. Most compounds without a hit are left out; they make up all but 4.8% or so of the library.

Cc1cccc(NC(=O)c2ccc(C3SCC(=O)N3CCc3ccccc3)cc2)c1C (stereo not given)	none
O=C(CN1CCOCC1)Nc1ncc(Cc2ccccc2Cl)s1	none
Cc1nc2c(C(=O)N3CCN(C)CC3)cnn2c(C)c1Cc1ccc(Cl)cc1	none (no result: APP 5UTR inh, APP 5'UTR act)
NC(=O)c1cc2ccc(O)cc2oc1=Nc1ccccc1	STAT1 activator 130
COc1ccc(/C=C/C(=O)Nc2cc(C)on2)cc1	none
COC(=O)c1ccc(CSc2nc(N)cc(N)n2)cc1	none
CCOc1ccc(N2C(=O)CC(Sc3nc(C)cc(C)n3)C2=O)cc1 (stereo not given)	none
CCCCc1ccc(NC(=S)NCCc2ccc(F)cc2)cc1	none
Cc1cccc(NC(=O)c2ccc3c(Cl)c4c(nc3c2)CCCC4)n1	FLuc inh counter 81, STAT1 activator 145, APP 5'UTR act 160
O=C(O)c1ccccc1C(=O)Nc1ccccc1	none
CCOC(=O)c1nc2ccccc2nc1C	none
c1coc(-c2nnc(-c3ccc4c(c3)OCO4)o2)c1	STAT1 activator 132.6
O=C(CCc1ccccc1)Nc1ccc2c(c1)OCCO2	NF-kB expr up 4.5, STAT1 activator 145
CCN(CC)c1ccc2cc(C(N)=O)c(=O)oc2c1	STAT1 activator 133
S=C(Nc1ccccc1)c1nc2ccccc2s1	STAT1 activator 137.5
Cc1cnc(NC(=O)C2COc3ccccc3O2)s1 (stereo not given)	FLuc inh counter 51.9, APP 5'UTR act 144.1
COc1ccc2nc(NC(=O)CSc3nnc(-c4ccoc4C)n3C)sc2c1	FLuc inh counter 60, STAT1 activator 130
Cc1ccc(NC(=O)c2cc(N3C(=O)C=CC3=O)ccc2N2CCOCC2)cc1	APP 5UTR inh 77.0
O=C(c1cccs1)N1CCCc2ccccc21	none
O=S(=O)(NCc1ccccn1)c1ccc(Cl)s1	none
N=c1c2c(-c3ccccc3)c(-c3ccccc3)n(Cc3ccccc3)c2ncn1CCO	APP 5UTR inh 77.8
CN1CCN(c2nc(-c3cccs3)cs2)CC1	none
Cn1ccnc1-c1nc2ccccc2[nH]c1=O	none
CCc1nnc(NC(=O)c2ccc3c(c2)C(=O)N(C(C)(C)C)C3=O)s1	FLuc inh counter 69
Cc1ccc(S(=O)(=O)CC(=O)c2ccccc2)cc1	none
CC(C)C/C=C1\CCc2c([nH]c3ccccc23)C1=O	STAT1 activator 143
Cc1cccc(-n2c(C)cc(C=C3C(=O)c4ccccc4C3=O)c2C)c1	none
O=C(NCCC1=CCCCC1)NC12CC3CC(CC(C3)C1)C2	STAT1 activator 143.8, APP 5'UTR act 173.3
CCOC(=O)c1cccc(C(=O)Nc2nc3ccc(OC)cc3s2)n1	FLuc inh counter 91
CC(C)OC(=O)CSc1nnnn1-c1ccc2c(c1)OCCO2	STAT1 activator 129
CN(CC(=O)NCc1cccc(F)c1)C(=O)c1ccco1	none
COc1ccc(-n2nc3cc(C)c(NC(=O)C(C)C)cc3n2)cc1	STAT1 activator 139
CC1CCc2c(sc3nc(CN4CCN(S(=O)(=O)c5ccccc5[N+](=O)[O-])CC4)[nH]c(=O)c23)C1 (stereo not given)	none
CCOCCCNC(=O)C(c1ccc(OC)cc1)N(Cc1ccc2c(c1)OCO2)C(=O)c1ccccc1O (stereo not given)	none
COc1cc(C(=O)Nc2ccc3c(c2)CCN3C(C)=O)cc(OC)c1OC	APP 5UTR inh 81.0
O=C(O)CSc1nnnn1-c1ccc2c(c1)OCCO2	none
CCOC(=O)c1c(C)[nH]c2cc(Br)c(O)cc12	APP 5UTR inh 54.6, NF-kB expr up 3.38
c1ccc2oc(SCc3cn4ccsc4n3)nc2c1	STAT1 activator 138
Cc1ccc(C2CCN(C(=O)Nc3ccccc3)C2)cc1 (stereo not given)	none
CCOC(=O)c1[nH]c2ccc(OC)cc2c1NC(=O)/C=C/c1ccc2c(c1)OCO2	none
O=c1n(-c2ccc(Br)cc2)cnn1-c1ncccc1[N+](=O)[O-]	STAT1 activator 130
CCCc1nnc(NC(=O)c2cccc(OC)c2)s1	STAT1 activator 133.9
CCSc1nc2c([nH]c3ccccc32)c(=O)n1C	none
CCCN1C(=O)S/C(=C\c2ccc(N3CCOCC3)o2)C1=O	none
NC(=O)c1cc2ccc(O)cc2oc1=NCc1ccccc1	none
Cc1ccc2cn[nH]c2c1NC(N)=S	none
CC1CC(C)CN(C(=O)c2cc3cc(Br)cc(Br)c3o2)C1 (stereo not given)	none
O=C(CCN1C(=O)c2ccccc2C1=O)N1CCC(c2ccccc2)C1 (stereo not given)	none
CC(=O)Oc1ccc(C)cc1-n1nc2ccccc2n1	NF-kB expr up 3.49
Oc1ccccc1/C=N/Nc1ccnc(SCc2ccccc2)n1	APP 5UTR inh 56
CCOC(=O)Nc1sc2c(c1C#N)CCC(C)C2 (stereo not given)	NF-kB expr up 3.93, STAT1 activator 132.4
CCN1CCCC1CNC(=O)C(=O)NC(C)C (stereo not given)	none
Cc1nn(-c2ccccn2)c2c1-c1nc(N)ncc1CC2	FLuc inh counter 61, STAT1 activator 134
CC1CCc2nc(NC(=O)C3COc4ccccc4O3)sc2C1 (stereo not given)	APP 5'UTR act 167.8
O=C(Nc1ccc(F)cc1F)Nc1ccc(F)cc1F	none
Cc1cc(NC(=O)c2ccc(F)cc2F)n(-c2nc3ccccc3[nH]2)n1	none
COc1ccc(/C=N/NC(=O)C2(C)NC(C)(C)Cc3ccccc32)cc1 (stereo not given)	none
CC(Oc1ccc(F)cc1)C(O)CCN(C)C (stereo not given)	none
Cc1nnc(SCCn2c(N(C)Cc3ccccc3)nc3c2c(=O)n(C)c(=O)n3C)s1	none (no result: FLuc inh counter, FLuc stim CS, NF-kB expr up)
COc1ccc(C/C(C)=N/NC(=S)Nc2ccccc2F)cc1	APP 5'UTR act 176
Cc1ccccc1OCCCn1c(=O)sc2ccccc21	STAT1 activator 131
O=C(NCc1ccccc1)c1ccccc1C(=O)c1ncc[nH]1	none (no result: NF-kB expr up)
c1ccc(-c2nc(-c3cccnc3)n[nH]2)cc1	none
O=C(NCc1cccnc1)c1ccc([N+](=O)[O-])o1	NF-kB expr up 5.3
Cc1ccc(NC(=S)c2ccccc2)cc1	STAT1 activator 139
Cc1ccc(NC(=O)Nc2ncccc2C)cc1	STAT1 activator 148.9
Cc1ccc2nc(C)/c(=N\O)c(C)nc2c1	STAT1 activator 137.1, APP 5'UTR act 195.4
Nc1ccc2c(c1)Cc1cc([N+](=O)[O-])ccc1-2	STAT1 activator 134
CSc1nc(-c2ccccc2)nc(NC(=O)C(C)C)c1C(C)=O	APP 5UTR inh 54
COc1cccc(CNC(=O)CN2CCC(c3nc4ccc(C)cc4[nH]3)CC2)c1	none
